# Laboratory results from PubChem BioAssay AID652139 (Broad Institute, 2013).
# Results filed as inconclusive are left out. Active and inactive are the calls of the source. No rule for the calls is given here.
# Experiments:
# Test in all cases: cell viability loss in multiple lines – CellTiter-Glo ATP luminescence, multiple timepoints, mechanism study for HRAS target identification project, profiling panel (AID 652139)
# Conditions in all cases: Cancer/normal cell panel viability
# [1] = test system: SR
# Procedure, shortened: (§1)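 Material: Human tumour lines plus mouse C2C12 and HUVEC | Input: 1,500 cells/well | Times: Overnight preculture, multiple exposures incl. 24, 48 h, all 37 °C | Technique: CellTiter-Glo luminescence measuring cellular ATP | Format: Separate assay plate for each exposure timepoint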
# [2] = test system: CCRF-CEM
# Procedure, shortened: as §1
# [3] = test system: HT-29
# Procedure, shortened: as §1
# [4] = test system: SNB-75
# Procedure, shortened: as §1
# [5] = test system: LOX-IMVI
# Procedure, shortened: as §1
# [6] = test system: C2C12
# Procedure, shortened: as §1
# [7] = test system: U-251
# Procedure, shortened: as §1
# [8] = test system: HeLA
# Procedure, shortened: as §1
# [9] = test system: SNB-19
# Procedure, shortened: as §1
# [10] = test system: HUVEC
# Procedure, shortened: as §1
Structure (SMILES),AC50 [1] [µM],AC50 [2] [µM],AC50 [3],AC50 [4] [µM],AC50 [5] [µM],AC50 [6] [µM],AC50 [7],AC50 [8],outcome [1],outcome [2],outcome [3],outcome [9],outcome [4],outcome [10],outcome [5],outcome [6],outcome [7],outcome [8],AC50 [9] [µM],AC50 [10] [µM]
COC(=O)c1ccc([C@@H]2c3[nH]c4ccccc4c3C[C@@H](C(=O)OC)N2C(=O)CCl)cc1,0.0329,0.0828,0.177 µM,0.355,0.031,0.101,1.06 µM,0.573 µM,–,–,–,–,–,–,–,–,–,–,–,–
Cc1onc(C(=O)N2CCN(C(c3ccncc3)c3ccncc3)CC2)c1[N+](=O)[O-],–,–,–,–,–,–,–,–,inactive,inactive,inactive,inactive,inactive,inactive,inactive,inactive,inactive,inactive,–,–
CCC(=O)N(c1ccc(OC)c(Cl)c1)C(C(=O)NCCc1ccccc1)c1cccs1 (centres undefined),–,–,> 70 µM (inactive),–,–,–,–,> 70 µM (inactive),–,–,–,inactive,–,–,inactive,–,inactive,–,–,–
CC(C)(C)OC(=O)NCCOCCOCCOc1ccc(N(C(=O)CCl)C(C(=O)NCCc2ccccc2)c2cccs2)cc1Cl (centres undefined),0.0951,0.14,0.457 µM,0.686,0.0834,0.442,1.35 µM,0.65 µM,–,–,–,–,–,–,–,–,–,–,1.72,13.7
COc1ccc(N(C(=O)CCl)C(C(=O)NCCc2ccccc2)c2cccs2)cc1Cl (centres undefined),0.0618,0.119,0.162 µM,0.286,0.0405,0.842,0.896 µM,0.547 µM,–,–,–,–,–,–,–,–,–,–,1.17,8.94
Cc1onc(C(=O)N2CCN(C(c3ccc(Cl)cc3)c3ccc(Cl)cc3)CC2)c1[N+](=O)[O-],0.142,0.207,0.963 µM,0.687,0.103,–,> 70 µM (inactive),–,–,–,–,–,–,inactive,–,–,–,–,–,–
C#CCCCC(=O)NCCOCCOCCOc1ccc(N(C(=O)CCl)C(C(=O)NCCc2ccccc2)c2cccs2)cc1Cl (centres undefined),0.885,1.34,2.86 µM,3.56,0.421,5.42,6.81 µM,4.49 µM,–,–,–,–,–,–,–,–,–,–,4.45,–
